# Results as given in ChEMBL document CHEMBL4118033, “Total Synthesis, Configuration Assignment, and Cytotoxic Activity Evaluation of Protulactone A” (J Nat Prod, 2017).
# Activity calls are given as the source filed them. No cut-off for these calls is given here.
# Experiments:
# Type in all cases: functional, cell-based
# [1] = system: Hs-578T; assay: Antiproliferative activity against human Hs 578T cells at 10 uM incubated for 48 hrs by sulforhodamine B assay
# Procedure, shortened: (§1)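 Run by the NCI Developmental Therapeutics Program (Division of Cancer Treatment and Diagnosis) as part of the NCI60 human tumour cell line panel screen. Each compound was tested at a single dose of 10 μM. Results are reported as one-dose mean graphs.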
# [2] = system: UACC-62; assay: Antiproliferative activity against human UACC62 cells at 10 uM incubated for 48 hrs by sulforhodamine B assay
# Procedure, shortened: (§2)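 Run by the NCI Developmental Therapeutics Program (Division of Cancer Treatment and Diagnosis) as part of the NCI60 human tumour cell line panel. Each compound was tested in vitro at a single dose of 10 μM, and the data are reported as one-dose mean graphs across the panel.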
# [3] = system: TK-10; assay: Antiproliferative activity against human TK10 cells at 10 uM incubated for 48 hrs by sulforhodamine B assay; procedure, shortened: as §2
# [4] = system: IGROV-1; assay: Antiproliferative activity against human IGROV1 cells at 10 uM incubated for 48 hrs by sulforhodamine B assay; procedure, shortened: as §1
# [5] = system: BT-549; assay: Antiproliferative activity against human BT549 cells at 10 uM incubated for 48 hrs by sulforhodamine B assay; procedure, shortened: as §1
# [6] = system: OVCAR-4; assay: Antiproliferative activity against human OVCAR4 cells at 10 uM incubated for 48 hrs by sulforhodamine B assay; procedure, shortened: as §1
# [7] = system: PC-3; assay: Antiproliferative activity against human PC3 cells at 10 uM incubated for 48 hrs by sulforhodamine B assay; procedure, shortened: as §1
# [8] = system: NCI-H322M; assay: Antiproliferative activity against human NCI-H322M cells at 10 uM incubated for 48 hrs by sulforhodamine B assay; procedure, shortened: as §1
# [9] = system: HCC 2998; assay: Antiproliferative activity against human HCC2998 cells at 10 uM incubated for 48 hrs by sulforhodamine B assay; procedure, shortened: as §1
# [10] = system: UO-31; assay: Antiproliferative activity against human UO31 cells at 10 uM incubated for 48 hrs by sulforhodamine B assay; procedure, shortened: as §2
# [11] = system: NCI/ADR-RES; assay: Antiproliferative activity against human NCI/ADR-RES cells at 10 uM incubated for 48 hrs by sulforhodamine B assay; procedure, shortened: as §1
# [12] = system: HOP-62; assay: Antiproliferative activity against human HOP62 cells at 10 uM incubated for 48 hrs by sulforhodamine B assay; procedure, shortened: as §1
# [13] = system: NCI-H23; assay: Antiproliferative activity against human NCI-H23 cells at 10 uM incubated for 48 hrs by sulforhodamine B assay; procedure, shortened: as §1
# [14] = system: NCI-H522; assay: Antiproliferative activity against human NCI-H522 cells at 10 uM incubated for 48 hrs by sulforhodamine B assay; procedure, shortened: as §1
# [15] = system: Malme-3M; assay: Antiproliferative activity against human MALME-3M cells at 10 uM incubated for 48 hrs by sulforhodamine B assay; procedure, shortened: as §1
# [16] = system: HCT-116; assay: Antiproliferative activity against human HCT116 cells at 10 uM incubated for 48 hrs by sulforhodamine B assay; procedure, shortened: as §1
# [17] = system: MDA-MB-468; assay: Antiproliferative activity against human MDA-MB-468 cells at 10 uM incubated for 48 hrs by sulforhodamine B assay; procedure, shortened: as §1
# [18] = system: MDA-MB-435; assay: Antiproliferative activity against human MDA-MB-435 cells at 10 uM incubated for 48 hrs by sulforhodamine B assay; procedure, shortened: as §1
# [19] = system: RPMI-8226; assay: Antiproliferative activity against human RPMI8226 cells at 10 uM incubated for 48 hrs by sulforhodamine B assay; procedure, shortened: as §1
# [20] = system: MOLT-4; assay: Antiproliferative activity against human MOLT4 cells at 10 uM incubated for 48 hrs by sulforhodamine B assay; procedure, shortened: as §1
# [21] = system: HOP-92; assay: Antiproliferative activity against human HOP92 cells at 10 uM incubated for 48 hrs by sulforhodamine B assay; procedure, shortened: as §1
# [22] = system: MCF7; assay: Antiproliferative activity against human MCF7 cells at 10 uM incubated for 48 hrs by sulforhodamine B assay; procedure, shortened: as §1
# [23] = system: T47D; assay: Antiproliferative activity against human T47D cells at 10 uM incubated for 48 hrs by sulforhodamine B assay; procedure, shortened: as §2
# [24] = system: A549; assay: Antiproliferative activity against human A549/ATCC cells at 10 uM incubated for 48 hrs by sulforhodamine B assay; procedure, shortened: as §1
# [25] = system: SF-295; assay: Antiproliferative activity against human SF295 cells at 10 uM incubated for 48 hrs by sulforhodamine B assay; procedure, shortened: as §1
# [26] = system: HT-29; assay: Antiproliferative activity against human HT-29 cells at 10 uM incubated for 48 hrs by sulforhodamine B assay; procedure, shortened: as §1
# [27] = system: DU-145; assay: Antiproliferative activity against human DU145 cells at 10 uM incubated for 48 hrs by sulforhodamine B assay; procedure, shortened: as §1
# [28] = system: COLO 205; assay: Antiproliferative activity against human COLO205 cells at 10 uM incubated for 48 hrs by sulforhodamine B assay; procedure, shortened: as §1
# [29] = system: SW-620; assay: Antiproliferative activity against human SW620 cells at 10 uM incubated for 48 hrs by sulforhodamine B assay; procedure, shortened: as §2
# [30] = system: UACC-257; assay: Antiproliferative activity against human UACC257 cells at 10 uM incubated for 48 hrs by sulforhodamine B assay; procedure, shortened: as §2
# [31] = system: SK-MEL-2; assay: Antiproliferative activity against human SK-MEL-2 cells at 10 uM incubated for 48 hrs by sulforhodamine B assay; procedure, shortened: as §1
# [32] = system: CCRF-CEM; assay: Antiproliferative activity against human CCRF-CEM cells at 10 uM incubated for 48 hrs by sulforhodamine B assay; procedure, shortened: as §1
# [33] = system: MDA-MB-231; assay: Antiproliferative activity against human MDA-MB-231 cells at 10 uM incubated for 48 hrs by sulforhodamine B assay; procedure, shortened: as §1
# [34] = system: SN12C; assay: Antiproliferative activity against human SN12C cells at 10 uM incubated for 48 hrs by sulforhodamine B assay; procedure, shortened: as §1
# [35] = system: EKVX; assay: Antiproliferative activity against human EKVX cells at 10 uM incubated for 48 hrs by sulforhodamine B assay; procedure, shortened: as §1
# [36] = system: SF-268; assay: Antiproliferative activity against human SF268 cells at 10 uM incubated for 48 hrs by sulforhodamine B assay; procedure, shortened: as §1
# [37] = system: ACHN; assay: Antiproliferative activity against human ACHN cells at 10 uM incubated for 48 hrs by sulforhodamine B assay; procedure, shortened: as §1
# [38] = system: M14; assay: Antiproliferative activity against human M14 cells at 10 uM incubated for 48 hrs by sulforhodamine B assay; procedure, shortened: as §1
# [39] = system: LOX IMVI; assay: Antiproliferative activity against human LOXIMVI cells at 10 uM incubated for 48 hrs by sulforhodamine B assay; procedure, shortened: as §1
# [40] = system: OVCAR-3; assay: Antiproliferative activity against human OVCAR3 cells at 10 uM incubated for 48 hrs by sulforhodamine B assay; procedure, shortened: as §1
# [41] = system: SK-MEL-5; assay: Antiproliferative activity against human SK-MEL-5 cells at 10 uM incubated for 48 hrs by sulforhodamine B assay; procedure, shortened: as §1
# [42] = system: KM12; assay: Antiproliferative activity against human KM12 cells at 10 uM incubated for 48 hrs by sulforhodamine B assay; procedure, shortened: as §1
# [43] = system: SR; assay: Antiproliferative activity against human SR cells at 10 uM incubated for 48 hrs by sulforhodamine B assay; procedure, shortened: as §2
# [44] = system: RXF 393; assay: Antiproliferative activity against human RXF393 cells at 10 uM incubated for 48 hrs by sulforhodamine B assay; procedure, shortened: as §1
# [45] = system: K562; assay: Antiproliferative activity against human K562 cells at 10 uM incubated for 48 hrs by sulforhodamine B assay; procedure, shortened: as §1
structure (smiles),measurement,setting,value
O=C(/C=C/c1ccccc1)O[C@H](c1ccccc1)[C@@H]1O[C@@H]2CC(=O)O[C@@H]2[C@H]1O,Activity,[1],Active
same,Activity,[2],Active
same,Activity,[3],Active
same,Activity,[4],Active
same,Activity,[5],Active
same,Activity,[6],Active
same,Activity,[7],Active
same,Activity,[8],Active
same,Activity,[9],Active
same,Activity,[10],Active
same,Activity,[11],Active
same,Activity,[12],Active
same,Activity,[13],Active
same,Activity,[14],Active
same,Activity,[15],Active
same,Activity,[16],Active
same,Activity,[17],Active
same,Activity,[18],Active
same,Activity,[19],Active
same,Activity,[20],Active
same,Activity,[21],Active
same,Activity,[22],Active
same,Activity,[23],Active
same,Activity,[24],Active
same,Activity,[25],Active
same,Activity,[26],Active
same,Activity,[27],Active
same,Activity,[28],Active
same,Activity,[29],Active
same,Activity,[30],Active
same,Activity,[31],Active
same,Activity,[32],Active
same,Activity,[33],Active
same,Activity,[34],Active
same,Activity,[35],Active
same,Activity,[36],Active
same,Activity,[37],Active
same,Activity,[38],Active
same,Activity,[39],Active
same,Activity,[40],Active
same,Activity,[41],Active
same,Activity,[42],Active
same,Activity,[43],Active
same,Activity,[44],Active
same,Activity,[45],Active
CC(=O)O[C@@H](C)[C@@H]1O[C@@H]2CC(=O)O[C@@H]2[C@H]1O,Activity,[1],inactive
same,Activity,[2],inactive
same,Activity,[3],inactive
same,Activity,[4],inactive
same,Activity,[5],inactive
same,Activity,[6],inactive
same,Activity,[7],inactive
same,Activity,[8],inactive
same,Activity,[9],inactive
same,Activity,[10],inactive
same,Activity,[11],inactive
same,Activity,[12],inactive
same,Activity,[13],inactive
same,Activity,[14],inactive
same,Activity,[15],inactive
same,Activity,[16],inactive
same,Activity,[17],inactive
same,Activity,[18],inactive
same,Activity,[19],inactive
same,Activity,[20],inactive
same,Activity,[21],inactive
same,Activity,[22],inactive
same,Activity,[23],inactive
same,Activity,[24],inactive
same,Activity,[25],inactive
same,Activity,[26],inactive
same,Activity,[27],inactive
same,Activity,[28],inactive
same,Activity,[29],inactive
same,Activity,[30],inactive
same,Activity,[31],inactive
same,Activity,[32],inactive
same,Activity,[33],inactive
same,Activity,[34],inactive
same,Activity,[35],inactive
same,Activity,[36],inactive
same,Activity,[37],inactive
same,Activity,[38],inactive
same,Activity,[39],inactive
same,Activity,[40],inactive
same,Activity,[41],inactive
same,Activity,[42],inactive
same,Activity,[43],inactive
same,Activity,[44],inactive
same,Activity,[45],inactive
O=C1C[C@H]2O[C@H]([C@H](O)c3ccccc3)[C@H](O)[C@H]2O1,Activity,[1],Active
same,Activity,[2],Active
same,Activity,[3],Active
same,Activity,[4],Active
same,Activity,[5],Active
same,Activity,[6],Active
same,Activity,[7],Active
same,Activity,[8],Active
same,Activity,[9],Active
same,Activity,[10],Active
same,Activity,[11],Active
same,Activity,[12],Active
same,Activity,[13],Active
same,Activity,[14],Active
same,Activity,[15],Active
same,Activity,[16],Active
same,Activity,[17],Active
same,Activity,[18],Active
same,Activity,[19],Active
same,Activity,[20],Active
same,Activity,[21],Active
same,Activity,[22],Active
same,Activity,[23],Active
same,Activity,[24],Active
same,Activity,[25],Active
same,Activity,[26],Active
same,Activity,[27],Active
same,Activity,[28],Active
same,Activity,[29],Active
same,Activity,[30],Active
same,Activity,[31],Active
same,Activity,[32],Active
same,Activity,[33],Active
same,Activity,[34],Active
same,Activity,[35],Active
same,Activity,[36],Active
same,Activity,[37],Active
same,Activity,[38],Active
same,Activity,[39],Active
same,Activity,[40],Active
same,Activity,[41],Active
same,Activity,[42],Active
same,Activity,[43],Active
same,Activity,[44],Active
same,Activity,[45],Active
